Assay results from ChEMBL document CHEMBL5058577, “EUbOPEN Chemogenomics Library 2 (Multiplex)” (2022).

Tested on: Fibroblast
Experiment: Multiplex assay against human fibroblast
Type: toxicity, cell-based
Summary of the method: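 Live cells were stained at seeding with Hoechst33342, BioTracker Green Microtubule Cytoskeleton Dye, MitoTracker Red and Annexin V Alexa Fluor 680, then imaged on a CQ1 microscope at 37°C and 5% CO2 after compound addition. CellPathfinder machine-learning gating split cells into Hoechst high-intensity objects or normal cells. Normal cells were split into healthy, pyknosed or fragmented nuclei, and pyknosed cells into mitotic or apoptotic. Tubulin, mitochondrial-mass and membrane-permeability phenotypes are per cents of healthy-nucleus cells.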

[1] = 12 h, 1 µM, compound concentration 1 uM, replicate 1
[2] = 12 h, 1 µM, compound concentration 1 uM, replicate 2
[3] = 12 h, 10 µM, compound concentration 10 uM, replicate 1
[4] = 12 h, 10 µM, compound concentration 10 uM, replicate 2
[5] = 24 h, 1 µM, compound concentration 1 uM, replicate 1
[6] = 24 h, 1 µM, compound concentration 1 uM, replicate 2
[7] = 24 h, 10 µM, compound concentration 10 uM, replicate 1
[8] = 24 h, 10 µM, compound concentration 10 uM, replicate 2
[9] = 48 h, 1 µM, compound concentration 1 uM, replicate 1
[10] = 48 h, 1 µM, compound concentration 1 uM, replicate 2
[11] = 48 h, 10 µM, compound concentration 10 uM, replicate 1
[12] = 48 h, 10 µM, compound concentration 10 uM, replicate 2

Cc1noc(-c2ccc(-c3ccc(CC(=O)O)cc3)cc2)c1NC(=O)O[C@H](C)c1ccccc1Cl
Population Apoptotic (%) [1]: 22%
Population Fragmented Nuclei (%) [1]: 14%
Population Healthy Nuclei (%) [1]: 77%
Population Hoechst High Intensity Objects (%) [1]: 0%
Population Membrane Permeable-Phenotype (%) [1]: 0%
Population Mitochondria Different-Phenotype (%) [1]: 1%
Population Mitotic Cells (%) [1]: 77%
Population Normal (%) [1]: 100%
Population Pyknosed Nuclei (%) [1]: 8%
Population Tubulin-Different-Phenotype (%) [1]: 10%
Total Cell Count [1]: 106
Population Apoptotic (%) [2]: 58%
Population Fragmented Nuclei (%) [2]: 21%
Population Healthy Nuclei (%) [2]: 60%
Population Hoechst High Intensity Objects (%) [2]: 5%
Population Membrane Permeable-Phenotype (%) [2]: 5%
Population Mitochondria Different-Phenotype (%) [2]: 2%
Population Mitotic Cells (%) [2]: 41%
Population Normal (%) [2]: 95%
Population Pyknosed Nuclei (%) [2]: 18%
Population Tubulin-Different-Phenotype (%) [2]: 26%
Total Cell Count [2]: 140
Population Apoptotic (%) [3]: 40%
Population Fragmented Nuclei (%) [3]: 20%
Population Healthy Nuclei (%) [3]: 62%
Population Hoechst High Intensity Objects (%) [3]: 1%
Population Membrane Permeable-Phenotype (%) [3]: 1%
Population Mitochondria Different-Phenotype (%) [3]: 6%
Population Mitotic Cells (%) [3]: 60%
Population Normal (%) [3]: 98%
Population Pyknosed Nuclei (%) [3]: 17%
Population Tubulin-Different-Phenotype (%) [3]: 31%
Total Cell Count [3]: 119
Population Apoptotic (%) [4]: 29%
Population Fragmented Nuclei (%) [4]: 17%
Population Healthy Nuclei (%) [4]: 45%
Population Hoechst High Intensity Objects (%) [4]: 6%
Population Membrane Permeable-Phenotype (%) [4]: 2%
Population Mitochondria Different-Phenotype (%) [4]: 10%
Population Mitotic Cells (%) [4]: 70%
Population Normal (%) [4]: 93%
Population Pyknosed Nuclei (%) [4]: 36%
Population Tubulin-Different-Phenotype (%) [4]: 57%
Total Cell Count [4]: 90
Population Apoptotic (%) [5]: 20%
Population Fragmented Nuclei (%) [5]: 16%
Population Healthy Nuclei (%) [5]: 78%
Population Hoechst High Intensity Objects (%) [5]: 0%
Population Membrane Permeable-Phenotype (%) [5]: 0%
Population Mitochondria Different-Phenotype (%) [5]: 1%
Population Mitotic Cells (%) [5]: 80%
Population Normal (%) [5]: 100%
Population Pyknosed Nuclei (%) [5]: 4%
Population Tubulin-Different-Phenotype (%) [5]: 10%
Total Cell Count [5]: 102
Population Apoptotic (%) [6]: 52%
Population Fragmented Nuclei (%) [6]: 30%
Population Healthy Nuclei (%) [6]: 57%
Population Hoechst High Intensity Objects (%) [6]: 2%
Population Membrane Permeable-Phenotype (%) [6]: 1%
Population Mitochondria Different-Phenotype (%) [6]: 7%
Population Mitotic Cells (%) [6]: 47%
Population Normal (%) [6]: 97%
Population Pyknosed Nuclei (%) [6]: 12%
Population Tubulin-Different-Phenotype (%) [6]: 28%
Total Cell Count [6]: 161
Population Apoptotic (%) [7]: 50%
Population Fragmented Nuclei (%) [7]: 20%
Population Healthy Nuclei (%) [7]: 68%
Population Hoechst High Intensity Objects (%) [7]: 1%
Population Membrane Permeable-Phenotype (%) [7]: 0%
Population Mitochondria Different-Phenotype (%) [7]: 7%
Population Mitotic Cells (%) [7]: 50%
Population Normal (%) [7]: 98%
Population Pyknosed Nuclei (%) [7]: 11%
Population Tubulin-Different-Phenotype (%) [7]: 29%
Total Cell Count [7]: 122
Population Apoptotic (%) [8]: 32%
Population Fragmented Nuclei (%) [8]: 26%
Population Healthy Nuclei (%) [8]: 41%
Population Mitochondria Different-Phenotype (%) [8]: 10%
Population Mitotic Cells (%) [8]: 67%
Population Pyknosed Nuclei (%) [8]: 31%
Population Tubulin-Different-Phenotype (%) [8]: 65%
Total Cell Count [8]: 98
Population Apoptotic (%) [9]: 44%
Population Fragmented Nuclei (%) [9]: 18%
Population Healthy Nuclei (%) [9]: 73%
Population Hoechst High Intensity Objects (%) [9]: 1%
Population Membrane Permeable-Phenotype (%) [9]: 1%
Population Mitochondria Different-Phenotype (%) [9]: 1%
Population Mitotic Cells (%) [9]: 55%
Population Normal (%) [9]: 98%
Population Pyknosed Nuclei (%) [9]: 8%
Population Tubulin-Different-Phenotype (%) [9]: 16%
Total Cell Count [9]: 112
Population Apoptotic (%) [10]: 60%
Population Fragmented Nuclei (%) [10]: 35%
Population Healthy Nuclei (%) [10]: 55%
Population Hoechst High Intensity Objects (%) [10]: 2%
Population Membrane Permeable-Phenotype (%) [10]: 5%
Population Mitochondria Different-Phenotype (%) [10]: 3%
Population Mitotic Cells (%) [10]: 40%
Population Normal (%) [10]: 97%
Population Tubulin-Different-Phenotype (%) [10]: 25%
Total Cell Count [10]: 171
Population Apoptotic (%) [11]: 23%
Population Fragmented Nuclei (%) [11]: 30%
Population Healthy Nuclei (%) [11]: 55%
Population Hoechst High Intensity Objects (%) [11]: 4%
Population Membrane Permeable-Phenotype (%) [11]: 2%
Population Mitochondria Different-Phenotype (%) [11]: 4%
Population Mitotic Cells (%) [11]: 76%
Population Normal (%) [11]: 95%
Population Pyknosed Nuclei (%) [11]: 13%
Population Tubulin-Different-Phenotype (%) [11]: 35%
Total Cell Count [11]: 133
Population Apoptotic (%) [12]: 39%
Population Fragmented Nuclei (%) [12]: 40%
Population Healthy Nuclei (%) [12]: 37%
Population Hoechst High Intensity Objects (%) [12]: 2%
Population Membrane Permeable-Phenotype (%) [12]: 0%
Population Mitochondria Different-Phenotype (%) [12]: 10%
Population Mitotic Cells (%) [12]: 60%
Population Normal (%) [12]: 97%
Population Pyknosed Nuclei (%) [12]: 22%
Population Tubulin-Different-Phenotype (%) [12]: 69%
Total Cell Count [12]: 107
